Measurements: publication PMC11865470 (Communications Biology, 2025)
Substitutions are numbered along the chain they refer to. Where two headings read alike, the source gives them in different places. One block for each compound: values may come before it.

Tests used:
Otop1 channel = conditions: cited from earlier work
[1] = biological target: T1, mouse Otop1 (mOtop1) channels (Mus musculus, UniProt Q80VM9); format: cell-based; conditions: read-out: IC50, inhibition of mOtop1 currents, n = 5-6
T1 sequence (Q80VM9 1-600): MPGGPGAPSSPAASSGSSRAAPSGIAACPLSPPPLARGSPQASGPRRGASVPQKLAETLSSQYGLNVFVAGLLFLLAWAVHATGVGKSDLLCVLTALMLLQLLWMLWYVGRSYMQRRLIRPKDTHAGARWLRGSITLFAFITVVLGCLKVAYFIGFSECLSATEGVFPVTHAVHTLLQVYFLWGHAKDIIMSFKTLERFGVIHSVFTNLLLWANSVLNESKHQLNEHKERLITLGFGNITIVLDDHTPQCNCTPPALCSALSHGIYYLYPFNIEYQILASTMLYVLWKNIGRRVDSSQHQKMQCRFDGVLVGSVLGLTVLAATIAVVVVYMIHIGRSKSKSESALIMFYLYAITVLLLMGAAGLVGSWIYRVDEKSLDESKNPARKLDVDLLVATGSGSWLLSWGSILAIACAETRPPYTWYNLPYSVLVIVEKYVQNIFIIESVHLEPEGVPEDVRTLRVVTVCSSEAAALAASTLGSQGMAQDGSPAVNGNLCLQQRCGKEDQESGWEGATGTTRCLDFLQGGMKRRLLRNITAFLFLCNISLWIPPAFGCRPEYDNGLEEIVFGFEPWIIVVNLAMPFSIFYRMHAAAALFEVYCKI

mOtop1/R554A = biological target: T2, mOtop1/R554A (Mus musculus, UniProt Q80VM9, R554A); experiment: patch-clamp, mOtop1 mutant; format: cell-based; conditions: 1 mM Zn2+
T2 sequence (Q80VM9 1-600 R554A): T1 sequence (Q80VM9 1-600) with R554A

[2] = tested on: HEK293 cells expressing merely pHmScarlet-mTurquise2; experiment: live cell intracellular pH imaging; format: cell-based; conditions: pH 5.0; nontransfected cells
In short: (§1)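 HEK293 cells were electroporated (180 V, 25 ms) with pHmScarlet-mTurquise2, with or without mOtop1, and imaged 24 h later. Cells sat in pH 7.4 solution (mM: 140 KCl, 10 NaCl, 1 MgCl2, 20 HEPES), then were shifted to pH 8.5 (Tris), 6.0 (MES) or 5.0 (HomoPIPES). Test compound was 10 μM in the stimulus solution, with acetic acid pH 5.0 as positive control. FpHmScarlet/FmTurquise2 ratio read every 2 s.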

[3] = biological target: T3, mOtop1 channels co-expressed in HEK293 cells (Mus musculus, UniProt Q80VM9); experiment: live cell intracellular pH imaging; format: cell-based; conditions: pH 5.0; mOtop1 transfected cells
T3 sequence (Q80VM9 1-600): T1 sequence (Q80VM9 1-600)
In short: as §1

mOtop1 channel = conditions: read-out: EC50, activating Otop1 currents; neutral and acidic conditions; cited from earlier work

Structure (SMILES): Nc1c(S(=O)(=O)O)cc(Nc2ccc(Nc3nc(Cl)nc(Nc4ccccc4S(=O)(=O)O)n3)c(S(=O)(=O)O)c2)c2c1C(=O)c1ccccc1C2=O [Cibacron Blue 3G-A]
action on Otop1 (Otop1 channel): moderate antagonist

IC50 ([1]; currents activated by pH 5.5 alone): 72 ± 9 µM
IC50 ([1]; currents activated by pH 5.5 with 10 μM MFaN): 58 ± 13 µM
effect on mOtop1/R554A currents (mOtop1/R554A): significantly inhibited
Structure (SMILES): [Zn+2] [Zn^2+]

pHi change, positive control [3]: triggered dramatical pHi dropdown
Structure (SMILES): CC(=O)O [acetic acid, reference compound]
pHi change, positive control [2]: triggered dramatical pHi dropdown

Structure (SMILES): Cc1ccc(C(C)C)cc1O [carvacrol]
EC50 (mOtop1 channel): ~700 µM
